Results published in the RNAGym collection of RNA variant scans (doi:10.1126/science.aae0568).
Variants at the floor of the assay were thinned out.

B1: tRNA (parent)
chain: GUUCCGUUGGCGUAAUGGUAACGCGUCUCCCUCCUAAGGAGAAGACUGCGGGUUCGAGUCCCGUACGGAACG

Variants of: B1
Assay: yeast fitness relative to wild type (ratio to wild type); higher = fitter; tRNA-Arg(CCU), competitive growth, 37 C, YPD
Outline: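 Genotype frequency changes were the basis for Darwinian fitness relative to wild type. The frequencies came from 100-nucleotide paired-end sequencing of gene amplicons from the start population and each end population of pooled yeast strains with tRNA-Arg(CCU) gene variants at the native locus. Competition ran in YPD at 37°C for 24 hours in six replicates, genotypes needed ≥ 100 starting reads, and estimates < 0.5 were set to 0.5.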
For GUUUCGUUGGCGUAAUGGUAACGCGUCUCCCUCGUAAGGACAAGACUGCGGGUUCCAAUCCCCUUCGGAACG, the yeast fitness was no more than 0.5. GUUUCGUUGGCGUAAUGGUAACGCGUCUCCCUCGUAAGGAGAAGACUGCGGGUUCGAGUCCCGUACGGAACG gave a yeast fitness of 0.768. For GUUUCGUUGGCGUAAUGGUAACGCGUCUCCCUCUUAAGGAGAAGACUGCGGGUUCGAGUCCCGUACGGAACG, the yeast fitness was 0.737. GUUUCGUUGGCGUAAUGGUAACGCGUCUCUCUCUUAAGGAGAAGACUGCGGGUUCGAGUCCCGUACGGAACG showed a yeast fitness of no more than 0.5. For GUUUCGUUGGCGUAAUGGUAACGCGUUUCCCUCCUAAGCAGAAGACAGCGGGUUCGAGUCCCGUACGGAACG, the yeast fitness was no more than 0.5. Variant GUUUCGUUGGCGUAAUGGUAACGGGACGCCCUCCUAAGGAGAAGACUGCGGGUUCGAGUCCCGUUCGGAACG has a yeast fitness of no more than 0.5. Work on GUUUCGUUGGUGUAGUGGUAACGCGUCUCCCUCUUAAGGAGAAGACUGCGGGUCUGAGUCCCGUACGGAACG yielded a yeast fitness of 0.501. GUUUCGUUGGCGUAAUGGUAACGCGUCUCACUCCUAAGGAGAAGACUGCGGGUUCGAGUCCCAUACGGAACG showed a yeast fitness of 0.828. In the case of GUUUCGUUGGCGUAAUGGUAACGCGUCUCCCUCCUAAGGAGAAGACUGCGGGUUCGAGUCCCGUAAGGAACG, the yeast fitness is reported as 0.746. In the case of GUUUCGUUGGUGUAAUGGUAACGCGGCCCCCUCCUAGGGAAAAGACUGGGGGUUCGAGUCCCGUACGGAACG, the yeast fitness is reported as no more than 0.5. Work on GUUUCGUUGGCGUAAUGGUAACGCGUCUCCCUCGUACGGAGAAGACUGCGGGUUCGAGUCCCGUACGGAACG yielded a yeast fitness of 0.539. Variant GUUUCGUUGGCGUAAUGGUAACGCGUCUCGCUCCUUAGGAGAAGACUGCGGGUUUGAGUCCCGUACGGAACG has a yeast fitness of no more than 0.5. GUUUCGUUGGCGUAAUGGUAACGGGACGCCCACCUAAGGAGAAGACUGCGGGUUCGAGUCCCGUACGGAACG gave a yeast fitness of no more than 0.5. For GUUUCAUUGGCGUAAUGGUAACGCGUCUCCCUCAUAAGGAGAAGACUGCGGGUUCGAGUCCCGUACGGACCG, the yeast fitness was no more than 0.5. GUUUCGUUGGCGUAAUGGUAACGCGUCUCACUCCUAAGGAGAAGACUGCGGGUUCGAGUCUCGUACGGAACG gave a yeast fitness of 0.812. GUUUCGUUGGCGUAAUGGUAAGGCGUCUCCCUCCUAAGGAGAAGACUGCGGGUUCGUGUCCCCUACGGAACG gave a yeast fitness of no more than 0.5. Work on GUUUCGUUGGCGUAAUGGUAAUGCGUCUCCCUCCUAAGGAGAAGACUGCGGGUUGGAGUCCCGUACGGAACG yielded a yeast fitness of no more than 0.5. For GUUUCGUUGGCGUAAUGGUAAUGCGUCUCCCUCCUAAGGAGAAGACUGCGGGUUUGAGUCCCGUACGGAACG, the yeast fitness was 0.544. GUUUCGUUGGCGUAAUGGUAACGCGUUUCCCUCCUAAGGAGAAGACCGCGGGUUCGAGUCCCGUACGGAACG gave a yeast fitness of 0.734. With GUUUCGUUGGCGUAAUGGUAACGCGUAUCUCUCCUAUGGAGAAGACUGCGGGUUCGAGUGCCGUACGGAACG the yeast fitness was 0.639. In the case of GUUUCGUUGGCGUAAUGGUAACGCGUAUCCUUCCUAAGGAGAUGACUGCGGGUUCGAGUCCCGUACGGAACG, the yeast fitness is reported as 0.57. With GUUUCGUUGGCGUAAUGGUAACGAGUCUCCCUCCUAAGGAGAAGACUGCGGGUUCGAGGCCUGUACGGAGCG the yeast fitness was no more than 0.5. Work on GUUUCGUUGGCGUAAUGGUAACGAGUCUCCCUCCUAAGGAGAAGACUGCGGGUUCGAGUCCCGUACGGUACG yielded a yeast fitness of 0.601. For GUUUCGUUGGCGUAAUGGUAACGCGUCUCCCUCCUAAGGAGAAGAGUGCGGGUUCGAGUCCCCUAAGGAACG, the yeast fitness was no more than 0.5. Variant GUUUCGUUGGCGUAAUGGUAACGCGUCUCCCUCCUAAGGAGAAGAGUGCGGGUUCGAGUCCCGUACGGAACG has a yeast fitness of 0.981. For GUUUCGUUGGCGUAAUGGUAACGCGUUUCCCUCCUAAGGAGAAGACUGCGGGUACGAGUCCCGUACGGAACG, the yeast fitness was no more than 0.5. For GUUUCGUUGGUGUAAUGGUAACGCGUCUCCCUUCUAAGGAGAAGACUGCGGGUUCGAGUCCAGUACGGAACG, the yeast fitness was no more than 0.5. GUUUCGUUGGCGUAAUGGUAAUGCGUCUCCCUCCUAAGGAGCAGACUGCGGGUUCGAGUCCCGUACGGAACG showed a yeast fitness of no more than 0.5. With GUUUCAUUGGCGUAAUGGUAACGCGUCUCCCUCUUAAGGAGAAGACUGCGGGUUCGAGUCCCGUACGGAACG the yeast fitness was no more than 0.5. Variant GUUUCGUUGGCGUAAUGGUAAAGCGUCUCCCUCCUAAGGCGAAGACUGCGGGUUCGAGUCCCGUACGGAACG has a yeast fitness of no more than 0.5. With GUUUCGUUGGCGUAAUGGUAACGCGUCUCCCUCCUAAGGAGAAGACUGUGGGUUCGAGUCCCGUACGGAACG the yeast fitness was 0.989. GUUUCGUUGGCGUAAUGGUAACGCGUCUCCCUCCUAAGGAGAAGACUGAGGGUUCGAGUCCCGUACGGAACG showed a yeast fitness of 0.787. In the case of GUUUCGUUGGUGUAAUGGUAACGCGUCUCGCUCCUAAGGAGAAGACUGCGGGUUCGAGUCCCGUACGCAACG, the yeast fitness is reported as 0.593. GUUUCGUUGGCGUAAUGGUAACGUGUCUCCCUCCUCAGGAGAAGACUGCGGGUUCGAGUCGCGUACGGAACG gave a yeast fitness of no more than 0.5. With GUUUCGUUGGCGUAAUGGUAACGCGUCUCCCUCGAAAGGAGUAGACUGCGGGUUCGAGUCCCGUACGGAACG the yeast fitness was no more than 0.5. Work on GUUUCGUUGGCGUAAUGGUAACGCGUCUCACUCCUAAGGAGAAGACUGCGGGUUCGAGUCCUGUACGGAACG yielded a yeast fitness of 0.792. Work on GUUUCGUUGGCGUAAUGGUAAGGCGUCUCCCUCCUAAGGAGAAGACUACGGGUUCGAGUGCCGUACGGAACG yielded a yeast fitness of no more than 0.5. GUUUCGUUGGCGUAAUGGUAACGCGUCUCCGUCCUAAGGAGAAGCCUGAGGGUUCGAGUCCCGUACGGAACG showed a yeast fitness of no more than 0.5. Work on GUUUCGUUGGUGUAAUGGUAACCCGUCUCCCUCCUAUGGAGAAAACUGCGGGUUCGAGUCCCGUACGGAACG yielded a yeast fitness of no more than 0.5. With GUUUCGUUGGCGUAAUGGUAACGUGCCUCCCUCCUAAGGAGAAGACUGCGGGUUCGAGUCCCGUACGAAACG the yeast fitness was no more than 0.5. Variant GUUUCGUUGGCGUAAUGGUAACGCGUCUCACUCCUAAGGAGAAGACUGCGGGUUCGAGUCACGUACGGAUCG has a yeast fitness of 0.536. Variant GUUUCGUUGGCGUAAUGGUAACGAGUCUCCCUCCUAAGGAGAAGACUGCGGGUUCGAGUCCUGUACGGUACG has a yeast fitness of no more than 0.5. In the case of GUUUCGUUGGCGUAAUGGUAACGCGUCUUCCUCCUAAGGAGAAGACUACGGGUUCGAGUCCCGUACGGAACG, the yeast fitness is reported as 0.662. With GUUUCGUUGGCGUAAUGGUAACGCGUCUACCUCCUAAGGAGAAGACUGCGGGUUCGAGUCCCGUACGGAACG the yeast fitness was 0.691. Work on GUUUCGUUGGCGUAAUGGUAACGCGUCUCGCUCCUUAGGAGAAGACUGCGGGUUCGAGUCCCGUAAGGAACG yielded a yeast fitness of no more than 0.5. In the case of GUUUCGUUGGCGUAAUGGUAAUGCGUCUCCCUUCUAAGGAGAAGACUGCGGGUUCGAGUCCCGUACGGAACG, the yeast fitness is reported as 0.565. GUUUCGUUGGCGUAAUGGUAAGGCGUCUCCCUCCUCAGGAGAAGACUGCGGGUUCGAGUCCGGUACGGACCG showed a yeast fitness of no more than 0.5. For GUUUCGUUGGCGUAAUGGUAAGGCGUCUCCCUCCUAAGGAGAAGACUGCGGGUUCGAGUCCCGUACUGAACG, the yeast fitness was 0.638. Work on GUUUCAUUGGCGUAAUGGUAACGCGUCUGCCUCCUAAGGAAAAGACUGCGGGUUCGAGUACCGUACGGAACG yielded a yeast fitness of no more than 0.5. In the case of GUUUCGUUGGUGUAAUGGUAAGGCGUCUCCCUCCUAAGGAGAAGACUGCGGGUUCGAGUCACGUACGGAACG, the yeast fitness is reported as no more than 0.5. In the case of GUUUCGUUGGUGUAAUGGUAACGCGUCUCCCUCCUAAGGAGAAGACUGCGGGUUCGAGUCCCGUACAGCACG, the yeast fitness is reported as no more than 0.5. For GUUUCGUUGGCGUAAUGGUAACGCGUAUCCCUCCUAAGGAGAAGACUGCGCGUUCGAGUCCCGUACGGAACG, the yeast fitness was 0.562. Work on GUUUCGUUGGCGUAAUGGUAACGCGUCUCACUCCUAAGGAGAAGACUGCGGGCUCGAGUCCCGUACGGACCG yielded a yeast fitness of no more than 0.5. In the case of GUUUCGUUGGCGUAAUGGUAACGCGUCUCCGUCCUAAGGAGAAGACUGCGGGUUUGAGUCCCGUACGGAACG, the yeast fitness is reported as 0.579. With GUUUCAUUGGCGUAAUGGUAACGCGUCUCCCUCCUAAGGGGAGGACUGUGGGUUCGAGUCCCGUACGGAACG the yeast fitness was no more than 0.5. Work on GUUUCGUUGGCGUAAUGGUAACGUGUCUCCCUCCUAAGGAGAAGACUGCGGGUUCGAGUCCCGUACGGAACG yielded a yeast fitness of 0.944. With GUUUCGUUGGCGUAAUGGUAACGGGUCUCCCUCCUAAGGAGAAGACUGCGGGUUCGAGUCCCGUACGGAACG the yeast fitness was 0.591. GUUUCGUUGGCGUAAUGGUAACGCGUCUUCAUCCUAAGGAGAAGACUGCGGGUUUGCGUCCCGUACGGAACG showed a yeast fitness of no more than 0.5. In the case of GUUUCGUUGGCGUAAUGGUAACGCGUCUACGUCCUAAGGAGCAGUCUGCGGGUUCGAGUCCCGUACGGAACG, the yeast fitness is reported as no more than 0.5. With GUUUCGUUGGCGUAAUGGUAACGCGUCUCACUCCUAAGGAGAAGACUGCUGGUUCGAGUCCCGUACGGAACG the yeast fitness was 0.715. Variant GUUUCGUUGGCGUAAUGGUAACGCGUCUCCGUCCUAAGGAGAAGAUUGCGGGUUCGAGUCCCGUACGGAACG has a yeast fitness of 0.921. In the case of GUUUCGUUGGCGUAAUGGUAACGCGUCUCCCUCGUAAGGAGAAGACUGCGGGUUCGAGUCCCGUACGGCACG, the yeast fitness is reported as 0.664. GUUUCGUUGGCGUAAUGGUAACGCGUCUCCCUUCUAAGGAGAAGACUGCCGGUUCGAGUCCCGUACGGAACG gave a yeast fitness of no more than 0.5. For GUUUCGUUGGCGUAAUGGUAACGAGUCUCCCUCCUAAGGAGAAGACUGCGGGUUCGGGUCCCGUACGCAACG, the yeast fitness was no more than 0.5. GUUUCGUUGGCGUAAUGGUAACGUGUAUCCCUCCUAAGGAGAAGACUGCGGGUUCGAGUGCCGUACCGAACG showed a yeast fitness of no more than 0.5. With GUUUCGUUGGCGUAAUGGUAAAGCGUCUCCCUCCUAAGGCGAAGACUGCGGGUUGGCGUCCCGUACGGUACG the yeast fitness was no more than 0.5. Variant GUUUCGUUGGCGUAAUGGUAACGCGUCUCCCUACUAAGGAGAAGACUCCGGGUUCGAGUCCCGUACGGAACG has a yeast fitness of no more than 0.5. GUUUCGUUGGCGUAAUGGUAACGCGUCUCCUUCCUACGGAGAAGACUGCGGGUUCGAGUCCCGUACGGAACG gave a yeast fitness of 0.532. With GUUUCGUUGGCGUAAUGGUAACGAGACUCCCUCCUAAGGAGAAGACUGCGGGUUCGAGUCCCGUACGGAACG the yeast fitness was no more than 0.5. For GUUUCGUUGGCGUAAUGGUAACGCGUCUACCUCCUAAGGAGAAGACUGCGGGUUCGAAUCGCGUACGGAUCG, the yeast fitness was 0.548. GUUUCAUUGGCGUAAUGGUAACGCGUCUCCCUCCUAAGGAGAAGACUGCGGGUUCGAGUCCCGUACGGAACG showed a yeast fitness of 0.901. With GUUUCGUUGGCGUAAUGGUAACGCGUCUCCCUCCUAAGGAGAAGACUGCGGGUUCGAGUGCCAUACGGAACG the yeast fitness was 0.706. For GUUUCGUUGGUGUAAUGGUAACGAGUCUCCCUCCUAAGGAGAAGACGGCGGGUUCGAGUCCCGUACGGAACG, the yeast fitness was 0.557. GUUUCGUUGGCGUAAUGGUAACGUGUCUCCCUCCUAAGGAGAAGACUGCGGGUACGAGUCCCGUACGGAACG showed a yeast fitness of no more than 0.5. Variant GUUUCGUUGGCGUAAUGGUAACGCGUCUCCUUCCUAAGGAGAAGACUGCGGGUUCGAGUCCCGUACGGAACG has a yeast fitness of 0.966.
